Measured values as given in PubChem BioAssay AID635 (SRMLSC, 2007).
The whole screen tested about 1,300 compounds, of which about 40 (3%) were called active. These entries were drawn from the full list. Measured potencies and affinities stand elsewhere. A number with no mark means an inactive call. The rule behind the calls is not given here.

Assay: growth inhibition of wild-type E. coli BW25113 pool, dose response, OD615 (AID 635);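 note: growth measured after 20 h with compound at 37 °C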
Settings: pooled mutant strains; at 100 µM (top of the series)
In short: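 Material: Keio BW25113 knockout pool, 1,275 strains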

SMILES | growth inhibition
O=C(c1ccco1)N1CCN(c2c(-c3ccccc3)c3cc(Cl)ccc3[nH]c2=O)CC1 | 0.97%
O=C(O)c1cc(Cl)c2ccccc2c1O | 9.52%
Clc1ccc(OCc2nc(-c3ccccn3)n[nH]2)cc1 | 3.08%
CC(C)(C)c1cc(C(F)(F)F)nc(SCCCNC(=O)c2ccco2)n1 | 6.78%
CCOC(=O)N1CCN(c2nc3ccccc3nc2C(C#N)S(=O)(=O)c2ccc(C)cc2)CC1 (stereo not given) | -1.57%
CC(C)(C)n1nnnc1C(c1cccs1)N(Cc1ccccc1)Cc1cccnc1 (stereo not given) | 3.16%
COc1cccc(-c2cc(C(=O)N3CCc4ccccc4C3)no2)c1 | -1.57%
COc1ccccc1-c1noc(CCC(=O)Nc2cccc(C(F)(F)F)c2)n1 | 9.08%
CN1CCN(CC(=O)N2CCn3c4c(c5cc(C6CCCCC6)ccc53)CCCC42)CC1 (stereo not given) | 1.85%
CCOC(=O)c1c(-c2ccccc2)nnn1-c1nc(OCC)nc(N2CCCCC2)n1 | 0.78%
CC(C)(C)OC(=O)N1CCC[C@H]1c1nnc(SCc2ccc(Cl)cc2Cl)o1 | 6.74%
Brc1cc(Br)c2ncnc(N3CCCCC3)c2c1 | 1.95%
COc1ccc2nc(NC(=O)CSc3nnnn3C3CCCCC3)sc2c1 | 0.18%
COc1ccc(-c2[nH]ncc2Oc2ccccc2OC)c(O)c1 | 7.41%
CCOC(=O)c1nnn(-c2nonc2-n2cccc2)c1CN1CCC(C)CC1 | 3.87%
COc1ccc2[nH]c3c(=O)n(CCCCC(=O)NCCN4CCCC4)c(=S)[nH]c3c2c1 | -2.44%
Cc1cccc(NC(=O)CSc2nnc(-c3cc(C)n(-c4ccccc4)c3C)o2)c1C | 0.15%
O=C(CSc1nc2ccccc2o1)Nc1nc2c(s1)CCCC2 | -2.1%
CCc1ccccc1N(C)C(=O)CCc1nc(-c2ccc(C)cc2)no1 | -3.1%
CC(C)c1nc(N2CCN(C(=O)c3ccco3)CC2)c2c3c(sc2n1)CCCC3 | 4.77%
CCN(CC)c1nc(N)c2c(N)nc3c(c2c1C#N)CC(c1ccccc1)O3 (stereo not given) | 9.58%
O=C(c1ccc(COc2ccc3c(c2)CCC3)o1)N1CCN(c2ccccc2)CC1 | -0.73%
Cc1csc(SCC(=O)Nc2nc(-c3ccccc3)cs2)n1 | 0.45%
Cc1cc(Nc2ccccc2)nc(-c2ccccc2O)n1 | 1.65%

SMILES | growth inhibition
COC(=O)c1ccc(OC)c(CSc2nnc(COc3ccccc3)o2)c1 | 0.08%
CCc1nc2sc3ccccc3c(=O)c2c(=O)n1Cc1ccco1 | 5.6%
Cc1noc(NS(=O)(=O)c2ccc(NC(=O)Nc3ccc(Cl)c(Cl)c3)cc2)c1C | 7.34% (active)
Cc1ccc(S(=O)(=O)NCCSc2nnnn2-c2cc(C)ccc2C)cc1 | 1.62%
Cc1nn(-c2ccccc2)c2sc(C(=O)N(CC(=O)NC(C)(C)C)Cc3ccco3)cc12 | -4.44%
CC1Cc2ccccc2N1C(=O)Cn1c(=O)oc2cc(S(=O)(=O)NC3CCCC3)ccc21 (stereo not given) | -2.66%
CC(C)OCCCNc1ncnc2c1[nH]c1ccccc12 | 0.81%
CCOc1cc(S(=O)(=O)N2CCN(Cc3ccccc3)CC2)ccc1Br | -3.26%
Cc1ccc(-n2c(C)cc(C3N=C(N)Nc4nc5ccccc5n43)c2C)c(C)c1 (stereo not given) | 6.51%
COC(=O)c1cccc(-n2nnnc2SCC(=O)Nc2nc3c(s2)CCCC3)c1 | -0.44%
CCCCCC(=O)Nc1ccccc1N1CCN(c2ccccc2)CC1 | 1.48%
Cc1ccc2c(c1)NC(=O)C(CC(=O)NCCCN1CCN(c3cc(Cl)ccc3C)CC1)O2 (stereo not given) | 1.34%
CC(C)(C)C(=O)Cn1c(=N)n(Cc2ccccc2)c2ccccc21 | 1.48%
CCCn1nnc(NC(=O)COc2ccc(C3CCCCC3)cc2)n1 | 6.61%
Oc1ccccc1-c1cc(-c2ccc3c(c2)OCCO3)n[nH]1 | 5.21%
COc1ccc2nc(NC(=O)C3CCCN(S(=O)(=O)c4cccs4)C3)sc2c1 (stereo not given) | -10.2%
COC(=O)c1ccc(CSc2nc3ccccc3o2)cc1 | -2.69%
Cc1cccc(Nc2nc(NCc3ccco3)nc(N3CCOCC3)n2)c1 | 0.54%
CCOC(=O)c1cn(CC)c2cc(N3CCOCC3)c(F)cc2c1=O | 3.52%
Cc1cc(N2CCCCC2)n2ncc(-c3ccccc3)c2n1 | 1.76%
O=c1c(-c2nc3ccccc3o2)c2oc3ccccc3n2c2ccccc12 | -2.69%
Cc1[nH]n2c(=O)c3c(nc2c1-c1ccc(Cl)cc1)CCC3 | -1.19%
O=C(c1ccc2c(=O)n(C3CCCC3)c(=S)[nH]c2c1)N1CCN(C2CCCCC2)CC1 | 0.27%
CCOc1ccc(S(=O)(=O)Nc2cccc(Cl)c2)cc1 | 12.8%

SMILES | growth inhibition
O=C(CN(C(=O)CNC(=O)c1ccco1)c1ccc(Cl)c(Cl)c1)NC1CCCCC1 | 1.85%
Cn1c(CSc2nc3ccccc3s2)nc2ccccc21 | -7.99%
CC1=C(C(=O)OC2CCCCCCC2)C(c2cccc(O)c2)NC(=O)N1 (stereo not given) | 3.15%
CCn1cc(C(=O)O)c(=O)c2cnc(N3CCN(C(=O)Nc4ccccc4)CC3)nc21 | 5.46%
Cc1nc2c(C(=O)NCc3ccc4c(c3)OCO4)c[nH]n2c(=O)c1Cc1ccccc1F | 0.56%
CC1CCN(S(=O)(=O)c2ccc(Cl)cc2Br)CC1 | 7.88%
c1ccc2c(c1)CCN(c1nc3cc4c(cc3s1)OCCO4)C2 | 0.44%
CCOc1cc(S(=O)(=O)n2cc(-c3ccc(F)cc3)c(N)n2)cc(OCC)c1OCC | -3.17%
C=CCn1c(SCC(=O)Nc2ccc3c(c2)CCC3)nnc1-c1cccs1 | -0.97%
Cc1ccc(Nc2nc(CSc3nnnn3-c3ccccc3)cs2)cc1 | -12.4%
Cc1noc(NS(=O)(=O)c2ccc(NC(=O)COc3ccc(Cl)cc3Cl)cc2)c1C | 2.59%
CCCc1cc(C(=O)N2CCN(c3ccccc3C)CC2)cs1 | 3.4%
Cc1c(NC(=O)Nc2ccc(Cl)c(Cl)c2)c(=O)n(-c2ccccc2)n1C | 1.5%
CCOc1ccc(N(CC(=O)Nc2cccc(Cl)c2)S(=O)(=O)c2c(C)noc2C)cc1 | 2.36%
COc1nnc(-c2ccc(N3CCCCC3)c(N)c2)c2ccccc12 | 9.66%
CCOC(=O)C1CN(c2cc3c(cc2F)c(=O)c(C(=O)O)cn3CC)OC1C(=O)OCC (stereo not given) | 0.67%
O=C(Nc1nc(SCc2ccc(F)cc2)ns1)c1ccco1 | 8.93%
Cc1ccc(-n2c(C)cc(C(=O)COC(=O)c3c(C)noc3C)c2C)cc1 | -5.46%
CCOc1cc(C)c(C(C)C)cc1S(=O)(=O)N1CC(C)OC(C)C1 (stereo not given) | 3.51%
Cc1ccc(C)c(SCC(=O)Nc2nnc(-c3ccccc3)o2)c1 | 6.77%
Cc1cccc(Nc2nc(-c3ccccn3)cs2)n1 | -0.44%
COC(=O)c1c(NC(=O)Cc2cccs2)sc2c1CCCC2 | 4.36%
Clc1ccc(Cl)c(-c2nn3c(COc4ccccc4)nnc3s2)c1 | 2.46%
Cc1cccc(Cc2c(C)nc3c(C(=O)NCc4ccco4)cnn3c2C)c1 | -6.42%

SMILES | growth inhibition
CCOC(=O)c1csc(Nc2nc3ccc(F)cc3s2)n1 | -0.43%
Cc1cccc(N(C)C(=O)c2cc3cc4ccc(C)cc4nc3o2)c1 | -7.96%
O=C(NC1CCCCCCC1)c1ccccc1O | 0.38%
Cc1ccc(C)c(N2CCN(C(=O)c3ccc(NS(=O)(=O)c4c(C)noc4C)cc3)CC2)c1 | 3.98%
Cn1c(C(=O)N2CCc3ccccc3C2)cc2oc3ccccc3c21 | -4.13%
COc1cc2cc(C(c3nnnn3C3CCCCC3)N(C)C3CCCCC3)c(=O)[nH]c2cc1OC (stereo not given) | -2.92%
O=c1c2c(nc3n1CCCCC3)-c1ccccc1CC21CCCC1 | -5.17%
O=C(NC12CC3CC(CC(C3)C1)C2)c1ccccc1O | 8.6%
Brc1cccc(-c2n[nH]c(-c3ccccc3)n2)c1 | 4.22%
COc1ccc2[nH]c(=O)c(CN(C(=O)NC3CCCCC3)C3CCCCC3)cc2c1 | -1.14%
COc1ccccc1N1CCN(C(=O)c2cc(-c3cccc(Cl)c3)on2)CC1 | -2.98%
COc1ccccc1N1CCN(C(c2ccccc2Cl)c2nnnn2C(C)(C)C)CC1 (stereo not given) | -0.1%
CCCN(CCC)S(=O)(=O)c1ccc(C(=O)Nc2nnc(-c3cccc(OC)c3)o2)cc1 | -1.14%
Cc1csc(NC(=O)c2cccc(Cn3nc(C)c(Br)c3C)c2)n1 | 1.33%
COCc1nnc(NC(=O)c2ccc(S(=O)(=O)N(C)C3CCCCC3)cc2)o1 | 0.24%
Cc1cccc(N2CCN(C(=O)C34CC5CC(CC(C5)C3)C4)CC2)c1C | 4.49%
COc1ccc(C(C)(C)C)cc1NC(=O)Nc1ccc2c(c1)OCO2 | 2.22%
O=C(CCSc1nc(-c2ccco2)cc(C(F)(F)F)n1)N1CCCc2ccccc21 | -1.07%
O=C(Nc1nc2n(n1)C(c1ccc(Cl)cc1)CC(c1ccc(Cl)cc1)N2)c1ccco1 (stereo not given) | 9.43%
Cc1ccccc1Cn1nc(C)c(NC(=O)c2noc3c2CCc2ccccc2-3)c1C | -4.26%
CN(C)c1nc(SCCOC(=O)Nc2ccccc2)nc(N(C)C)n1 | 3.85%
Cc1ccc(C(C(=O)NC2CCCC2)N(Cc2cccs2)C(=O)CNC(=O)c2cccs2)o1 (stereo not given) | 5.18%
N#Cc1nc(COc2ccc(F)cc2)oc1N1CCN(Cc2ccccc2)CC1 | -4.59%
